The results in this text go back to ChEMBL document CHEMBL4411292, “Boronate, trifluoroborate, sulfone, sulfinate and sulfonate congeners of oseltamivir carboxylic acid: Synthesis and anti-influenza activity” (Eur J Med Chem, 2019).

Data set [1] deals with Influenza A virus. Nature of the data set: Antiviral activity against Influenza A virus (A/WSN/1933(H1N1)) infected in MDCK cells assessed as reduction in virus-induced cytopathic effect after 48 hrs by CellTiter 96 aqueous non-radioactive cell proliferation assay. The class given is functional, organism-based. The gist of the method:
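MDCK cells (DMEM with 10% FBS, 37 °C, 5% CO2) were seeded at 1 × 10^5 cells/mL and infected with 100 TCID50 of A/WSN/33 premixed with inhibitor at varied concentrations. Incubation was 48 h at 37 °C, 5.0% CO2. Viability was read with CellTiter 96 AQueous reagent (15 min, A490). EC50 was fitted from % CPE vs concentration, as mean ± SD of three experiments.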

Data set [2] is described as follows: Cytotoxicity against MDCK cells assessed as reduction in cell viability after 48 hrs by CellTiter 96 aqueous non-radioactive cell proliferation assay. The class given is cell-based, Canis lupus familiaris. The note with it: dog. The gist of the method:
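Uninfected MDCK cells at 1 × 10^5 cells/mL were exposed to inhibitor at varied concentrations for 48 h at 37 °C, 5.0% CO2. Viability was read with CellTiter 96 AQueous reagent (15 min, absorbance at 490 nm). CC50 was derived by curve fitting as for EC50.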

In data set [3] the target is Neuraminidase (Influenza A virus (A/Puerto Rico/8/1934(H1N1))) (UniProt P03468). Nature of the data set: Irreversible inhibition of influenza A virus (A/WSN/1933(H1N1)) neuraminidase using MUNANA as fluorogenic substrate preincubated up to 48 hrs followed by substrate addition and measured after 15 mins by fluorometric assay.

Activity calls are given as the source filed them. The rule behind the calls is not given here.

Neuraminidase (Influenza A virus (A/Puerto Rico/8/1934(H1N1))), sequence (P03468 whole entry): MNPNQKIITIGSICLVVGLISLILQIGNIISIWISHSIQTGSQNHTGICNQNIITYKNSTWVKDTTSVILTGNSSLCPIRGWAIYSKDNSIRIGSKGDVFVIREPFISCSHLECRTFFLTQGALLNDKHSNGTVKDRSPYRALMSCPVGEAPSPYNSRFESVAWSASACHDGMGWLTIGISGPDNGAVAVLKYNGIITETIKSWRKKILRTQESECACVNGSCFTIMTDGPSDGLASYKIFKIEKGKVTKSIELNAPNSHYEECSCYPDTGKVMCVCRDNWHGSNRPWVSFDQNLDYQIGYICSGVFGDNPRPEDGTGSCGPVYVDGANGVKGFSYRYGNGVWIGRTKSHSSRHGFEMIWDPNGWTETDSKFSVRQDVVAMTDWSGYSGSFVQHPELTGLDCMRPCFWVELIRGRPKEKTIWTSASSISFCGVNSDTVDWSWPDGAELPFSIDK

The term EC50 denotes the concentration giving half of the maximal effect. With `CCC(CC)O[C@@H]1C=C(S(C)(=O)=O)C[C@H](N)[C@H]1NC(C)=O`, in data set [1], the half-maximal effective concentration (EC50) amounted to 1.2 µM. As to `CCCCOS(=O)(=O)C1=C[C@@H](OC(CC)CC)[C@H](NC(C)=O)[C@@H](N)C1`, the 50% effective concentration (EC50) in data set [1] worked out at 0.19 µM. As usually defined, the CC50 is the concentration that lowers cell viability or growth by half. Consider `CCCCOS(=O)(=O)C1=C[C@@H](OC(CC)CC)[C@H](NC(C)=O)[C@@H](NC(=N)N)C1`, for which the EC50 in data set [1] worked out at 0.031 µM. In data set [2], the 50% cytotoxic concentration (CC50) at 48 h was over 100 µM. In the same order, the values of `CCC(CC)O[C@@H]1C=C(S(=O)(=O)O)C[C@H](NC(=N)N)[C@H]1NC(C)=O` are 0.0022 µM and over 100 µM.

Regarding `CCC(CC)O[C@@H]1C=C(S(=O)(=O)OCCCc2ccccc2)C[C@H](N)[C@H]1NC(C)=O`, the EC50 in data set [1] was 0.28 µM.

`CCC(CC)O[C@@H]1C=C(S(=O)(=O)CCc2ccncc2)C[C@H](NC(=N)N)[C@H]1NC(C)=O`: the EC50 in data set [1] came to 0.1 µM. Further, in data set [2], the 50% cytotoxic concentration (CC50) at 48 h was over 100 µM. Consider `CCC(CC)O[C@@H]1C=C(C(=O)O)C[C@H](N)[C@H]1NC(C)=O` [OSELTAMIVIR CARBOXYLATE], for which the EC50 in data set [1] amounted to 0.028 µM. In the case of `CCC(CC)O[C@@H]1C=C(B(O)O)C[C@H](N)[C@H]1NC(C)=O`, the concentration giving a half-maximal response (EC50) in data set [1] is 1.7 µM. The inhibition entry in data set [3] is “inactive”. Turning to `CCC(CC)O[C@@H]1C=C([S+]([O-])O)C[C@H](NC(=N)N)[C@H]1NC(C)=O` (stereo not given in full), in data set [1], the concentration for a half-maximal effect (EC50) was 0.0078 µM. Also, the 50% cytotoxic concentration (CC50) at 48 h in data set [2] is over 100 µM. In the same order, the values of `CCC(CC)O[C@@H]1C=C(S(C)(=O)=O)C[C@H](NC(=N)N)[C@H]1NC(C)=O` are 0.046 µM and over 100 µM.

In the case of `CCC(CC)O[C@@H]1C=C([B-](F)(F)F)C[C@H](NC(=N)N)[C@H]1NC(C)=O`, in data set [1], the half-maximal effective concentration (EC50) came to 0.27 µM. Also, the inhibition result in data set [3] was “inactive”. Turning to `CCC(CC)O[C@@H]1C=C(S(=O)(=O)OCCCc2ccccc2)C[C@H](NC(=N)N)[C@H]1NC(C)=O`, in data set [1], the concentration for a half-maximal effect (EC50) came out at 0.024 µM. In addition, the CC50 at 48 h in data set [2] was over 100 µM. Consider `CCC(CC)O[C@@H]1C=C(C(=O)O)C[C@H](NC(=N)N)[C@H]1NC(C)=O`, for which, in data set [1], the EC50 came to 0.014 µM.

For `CCC(CC)O[C@@H]1C=C([B-](F)(F)F)C[C@H](N)[C@H]1NC(C)=O`, the EC50 in data set [1] was found to be 0.86 µM. Further, in data set [3], the inhibition result is “inactive”. With `CCC(CC)O[C@@H]1C=C(S(=O)(=O)CCc2ccncc2)C[C@H](N)[C@H]1NC(C)=O`, in data set [1], the EC50 amounted to 1.5 µM. Turning to `CCC(CC)O[C@@H]1C=C(S(=O)(=O)O)C[C@H](N)[C@H]1NC(C)=O`, in data set [1], the EC50 is 0.014 µM. The CC50 at 48 h in data set [2] was over 100 µM. Turning to `CCC(CC)O[C@@H]1C=C([S+]([O-])O)C[C@H](N)[C@H]1NC(C)=O` (stereo not given in full), in data set [1], the concentration for a half-maximal effect (EC50) is 0.048 µM. Moreover, in data set [2], the CC50 at 48 h was over 100 µM. Consider `CCC(CC)O[C@@H]1C=C(B(O)O)C[C@H](NC(=N)N)[C@H]1NC(C)=O`, for which the concentration giving a half-maximal response (EC50) in data set [1] turned out to be 0.58 µM. Moreover, the inhibition result in data set [3] is “inactive”.
